Legend:
[1] = target: Glutamate NMDA receptor; test: Displacement of [3H]-MK-801 from rat cortical membranes NMDA receptor by beta counting analysis in presence of 30 uM spermine
How it was run: (§1)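 Membranes from rat frontoparietal cortex and hippocampus, prepared in 50 mM Tris acetate pH 7.0. 5 nM [3H]MK-801 was incubated with membranes (~1 mg wet tissue) for 3 h at 23 °C in 10 mM Tris acetate pH 7.0 with 10 µM glutamate and glycine, in triplicate, with or without 30 µM spermine. Compounds were tested at 3–4 concentrations. Nonspecific binding was set with 100 µM (S)-ketamine. Bound ligand was filtered and scintillation-counted. Spermine sensitivity = IC50 (with spermine)/IC50 (without).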

[2] = target: Glutamate NMDA receptor; test: Displacement of [3H]-MK-801 from rat cortical membranes NMDA receptor by beta counting analysis in absence of spermine; how it was run: as §1
[3] = target: Glutamate NMDA receptor; test: Displacement of [3H]-ifenprodil from rat cortical membranes NMDA receptor by beta counting analysis in absence of spermine
[4] = target: Glutamate NMDA receptor (Rattus norvegicus) (UniProt P35439+Q00959+Q00960+Q00961+Q62645+Q8VHN2+Q9R1M7); test: Ratio of IC50 for displacement of [3H]-MK-801 from rat cortical membranes NMDA receptor in presence of 30 uM spermine to IC50 for displacement of [3H]-MK-801 from rat cortical membranes NMDA receptor in absence of 30 spermine; how it was run: as §1

| SMILES | IC50 [1] | IC50 [2] | IC50 [3] | Ratio IC50 [4] |
| --- | --- | --- | --- | --- |
| N=C(N)c1ccc(N2CCN(c3ccc(C(=N)N)cc3)CC2)cc1 | 70.7 µM | 3.08 µM | 17 µM | 26.2 |
| N=C(N)c1ccc(NC(=O)c2cccc(C(=O)Nc3ccc(C(=N)N)cc3)n2)cc1 | 70.9 µM | 58.2 µM | > 100 µM | 1.22 |
| N=C(N)c1ccc(NCCNc2ccc(C(=N)N)cc2)cc1 | 50.7 µM | 2.01 µM | 0.76 µM | 30.2 |
| N=C(N)c1ccc(NCCCNc2ccc(C(=N)N)cc2)cc1 | 148 µM | 10 µM | 77.7 µM | 17 |
| N=C(N)c1ccc(OCc2ccc(COc3ccc(C(=N)N)cc3)cc2)cc1 | 25.7 µM | 5.24 µM | 10.8 µM | 5.25 |
